According to ChEMBL document CHEMBL1773057, “Design, synthesis and in vitro antimicrobial evaluation of novel Imidazo[1,2-a]pyridine and imidazo[2,1-b][1,3]benzothiazole motifs” (2011):
In brackets after ≈: the same amount, converted by molar mass.

Test system: Escherichia coli
Experiment: Antimicrobial activity against Escherichia coli after 24 hrs by broth microdilution method
Assay type: functional
Conditions: not given
Summary of the method: (§1)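 Broth microdilution. Bacteria were grown on Mueller-Hinton agar and diluted in Mueller-Hinton broth. Compounds were made as 1000 µg/mL stocks in 50% DMSO/H₂O and added to wells as two-fold dilutions starting at 500 µg/mL, then inoculated. Sealed plates were incubated at 37 °C for 24 h in a humid chamber. MIC was the lowest concentration with no visible turbidity.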

SMILES | MIC
COc1ccc2ncc(-c3nc4sc5cc(F)ccc5n4c3Nc3ccc(F)cc3)cc2c1 | 10.4 µg/mL (≈ 22.7 µM)
COc1ccc2c(c1)sc1nc(-c3c[nH]c4ccc(Br)cc34)c(Nc3ccc(F)cc3)n12 | 8.12 µg/mL (≈ 16 µM)
Cc1ccc2ncc(-c3nc4sc5cc(F)ccc5n4c3Nc3ccc(F)cc3)cc2c1 | 10.4 µg/mL (≈ 23.5 µM)

Second part, the molecule after the results:

MIC | SMILES
1.12 µg/mL (≈ 2.02 µM) | Fc1ccc(Nc2c(-c3c[nH]c4ccc(Br)cc34)nc3ccc(-c4nc5ccc(F)cc5[nH]4)cn23)cc1
0.42 µg/mL (≈ 0.722 µM) | Fc1ccc(Nc2c(-c3c[nH]c4ccc(Br)cc34)nc3ccc(-c4ncc(-c5ccc(F)cc5)[nH]4)cn23)cc1
1.72 µg/mL (≈ 2.76 µM) | O=[N+]([O-])c1ccc(-c2nnc(-c3ccc4nc(-c5cnc6ccc(Br)cc6c5)c(Nc5ccc(F)cc5)n4c3)o2)cc1
2.14 µg/mL (≈ 3.6 µM) | O=[N+]([O-])c1ccc2nc(-c3ccc4nc(-c5cnc6ccc(Br)cc6c5)c(Nc5ccc(F)cc5)n4c3)[nH]c2c1

Test system: Priestia megaterium
Experiment: Antimicrobial activity against Bacillus megaterium after 24 hrs by broth microdilution method
Assay type: functional
Conditions: not given
Summary of the method: as §1

SMILES | MIC
COc1ccc2ncc(-c3nc4sc5cc(F)ccc5n4c3Nc3ccc(F)cc3)cc2c1 | 19.1 µg/mL (≈ 41.8 µM)
COc1ccc2c(c1)sc1nc(-c3c[nH]c4ccc(Br)cc34)c(Nc3ccc(F)cc3)n12 | 13.2 µg/mL (≈ 26.1 µM)
Cc1ccc2ncc(-c3nc4sc5cc(F)ccc5n4c3Nc3ccc(F)cc3)cc2c1 | 18.6 µg/mL (≈ 42.1 µM)

Results, then the molecule that gave them:

MIC | SMILES
1.43 µg/mL (≈ 2.57 µM) | Fc1ccc(Nc2c(-c3c[nH]c4ccc(Br)cc34)nc3ccc(-c4nc5ccc(F)cc5[nH]4)cn23)cc1
1.13 µg/mL (≈ 1.94 µM) | Fc1ccc(Nc2c(-c3c[nH]c4ccc(Br)cc34)nc3ccc(-c4ncc(-c5ccc(F)cc5)[nH]4)cn23)cc1
3.11 µg/mL (≈ 5 µM) | O=[N+]([O-])c1ccc(-c2nnc(-c3ccc4nc(-c5cnc6ccc(Br)cc6c5)c(Nc5ccc(F)cc5)n4c3)o2)cc1
4.12 µg/mL (≈ 6.93 µM) | O=[N+]([O-])c1ccc2nc(-c3ccc4nc(-c5cnc6ccc(Br)cc6c5)c(Nc5ccc(F)cc5)n4c3)[nH]c2c1

Test system: Staphylococcus aureus
Experiment: Antimicrobial activity against Staphylococcus aureus after 24 hrs by broth microdilution method
Assay type: functional
Conditions: not given
Summary of the method: as §1

SMILES | MIC
COc1ccc2ncc(-c3nc4sc5cc(F)ccc5n4c3Nc3ccc(F)cc3)cc2c1 | 12.4 µg/mL (≈ 27.1 µM)
COc1ccc2c(c1)sc1nc(-c3c[nH]c4ccc(Br)cc34)c(Nc3ccc(F)cc3)n12 | 7.33 µg/mL (≈ 14.4 µM)
Cc1ccc2ncc(-c3nc4sc5cc(F)ccc5n4c3Nc3ccc(F)cc3)cc2c1 | 8.63 µg/mL (≈ 19.5 µM)

Results, then the molecule that gave them:

MIC | SMILES
1.12 µg/mL (≈ 2.02 µM) | Fc1ccc(Nc2c(-c3c[nH]c4ccc(Br)cc34)nc3ccc(-c4nc5ccc(F)cc5[nH]4)cn23)cc1
0.23 µg/mL (≈ 0.396 µM) | Fc1ccc(Nc2c(-c3c[nH]c4ccc(Br)cc34)nc3ccc(-c4ncc(-c5ccc(F)cc5)[nH]4)cn23)cc1
1.45 µg/mL (≈ 2.33 µM) | O=[N+]([O-])c1ccc(-c2nnc(-c3ccc4nc(-c5cnc6ccc(Br)cc6c5)c(Nc5ccc(F)cc5)n4c3)o2)cc1
2.12 µg/mL (≈ 3.57 µM) | O=[N+]([O-])c1ccc2nc(-c3ccc4nc(-c5cnc6ccc(Br)cc6c5)c(Nc5ccc(F)cc5)n4c3)[nH]c2c1

Test system: Aspergillus flavus
Experiment: Antimicrobial activity against Aspergillus flavus after 48 hrs by broth microdilution method
Assay type: functional
Conditions: not given
Summary of the method: (§2)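 Fungi were grown on Sabouraud dextrose agar. Inocula were prepared in Sabouraud liquid medium at 37 °C for 12 h, then diluted in RPMI-1640 with L-glutamine, MOPS-buffered at pH 7. Compounds were made as 1000 µg/mL stocks in 50% DMSO/H₂O and tested as two-fold dilutions from 500 µg/mL. Sealed plates were incubated at 37 °C for 48 h in a humid chamber. MIC was the lowest concentration without visible turbidity.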

SMILES | MIC
COc1ccc2ncc(-c3nc4sc5cc(F)ccc5n4c3Nc3ccc(F)cc3)cc2c1 | 15.3 µg/mL (≈ 33.4 µM)
COc1ccc2c(c1)sc1nc(-c3c[nH]c4ccc(Br)cc34)c(Nc3ccc(F)cc3)n12 | 3.21 µg/mL (≈ 6.33 µM)
Cc1ccc2ncc(-c3nc4sc5cc(F)ccc5n4c3Nc3ccc(F)cc3)cc2c1 | 13.4 µg/mL (≈ 30.2 µM)

The remaining lines, values ahead:

MIC | SMILES
12.2 µg/mL (≈ 22 µM) | Fc1ccc(Nc2c(-c3c[nH]c4ccc(Br)cc34)nc3ccc(-c4nc5ccc(F)cc5[nH]4)cn23)cc1
3.25 µg/mL (≈ 5.59 µM) | Fc1ccc(Nc2c(-c3c[nH]c4ccc(Br)cc34)nc3ccc(-c4ncc(-c5ccc(F)cc5)[nH]4)cn23)cc1
7.15 µg/mL (≈ 11.5 µM) | O=[N+]([O-])c1ccc(-c2nnc(-c3ccc4nc(-c5cnc6ccc(Br)cc6c5)c(Nc5ccc(F)cc5)n4c3)o2)cc1
7.63 µg/mL (≈ 12.8 µM) | O=[N+]([O-])c1ccc2nc(-c3ccc4nc(-c5cnc6ccc(Br)cc6c5)c(Nc5ccc(F)cc5)n4c3)[nH]c2c1

Test system: Candida albicans
Experiment: Antimicrobial activity against Candida albicans after 48 hrs by broth microdilution method
Assay type: functional
Conditions: not given
Summary of the method: as §2

SMILES | MIC
COc1ccc2ncc(-c3nc4sc5cc(F)ccc5n4c3Nc3ccc(F)cc3)cc2c1 | 11.2 µg/mL (≈ 24.4 µM)
COc1ccc2c(c1)sc1nc(-c3c[nH]c4ccc(Br)cc34)c(Nc3ccc(F)cc3)n12 | 4.12 µg/mL (≈ 8.12 µM)
Cc1ccc2ncc(-c3nc4sc5cc(F)ccc5n4c3Nc3ccc(F)cc3)cc2c1 | 12.2 µg/mL (≈ 27.5 µM)

Further lines, results first:

MIC | SMILES
11.3 µg/mL (≈ 20.4 µM) | Fc1ccc(Nc2c(-c3c[nH]c4ccc(Br)cc34)nc3ccc(-c4nc5ccc(F)cc5[nH]4)cn23)cc1
3.21 µg/mL (≈ 5.52 µM) | Fc1ccc(Nc2c(-c3c[nH]c4ccc(Br)cc34)nc3ccc(-c4ncc(-c5ccc(F)cc5)[nH]4)cn23)cc1
6.4 µg/mL (≈ 10.3 µM) | O=[N+]([O-])c1ccc(-c2nnc(-c3ccc4nc(-c5cnc6ccc(Br)cc6c5)c(Nc5ccc(F)cc5)n4c3)o2)cc1
4.23 µg/mL (≈ 7.12 µM) | O=[N+]([O-])c1ccc2nc(-c3ccc4nc(-c5cnc6ccc(Br)cc6c5)c(Nc5ccc(F)cc5)n4c3)[nH]c2c1

Test system: Pseudomonas aeruginosa
Experiment: Antimicrobial activity against Pseudomonas aeruginosa after 24 hrs by broth microdilution method
Assay type: functional
Conditions: not given
Summary of the method: as §1

SMILES | MIC
COc1ccc2ncc(-c3nc4sc5cc(F)ccc5n4c3Nc3ccc(F)cc3)cc2c1 | 11.9 µg/mL (≈ 25.9 µM)
COc1ccc2c(c1)sc1nc(-c3c[nH]c4ccc(Br)cc34)c(Nc3ccc(F)cc3)n12 | 9.69 µg/mL (≈ 19.1 µM)
Cc1ccc2ncc(-c3nc4sc5cc(F)ccc5n4c3Nc3ccc(F)cc3)cc2c1 | 9.66 µg/mL (≈ 21.8 µM)

The next lines start with the values.

MIC | SMILES
1.51 µg/mL (≈ 2.72 µM) | Fc1ccc(Nc2c(-c3c[nH]c4ccc(Br)cc34)nc3ccc(-c4nc5ccc(F)cc5[nH]4)cn23)cc1
0.52 µg/mL (≈ 0.894 µM) | Fc1ccc(Nc2c(-c3c[nH]c4ccc(Br)cc34)nc3ccc(-c4ncc(-c5ccc(F)cc5)[nH]4)cn23)cc1
1.58 µg/mL (≈ 2.54 µM) | O=[N+]([O-])c1ccc(-c2nnc(-c3ccc4nc(-c5cnc6ccc(Br)cc6c5)c(Nc5ccc(F)cc5)n4c3)o2)cc1
2.32 µg/mL (≈ 3.9 µM) | O=[N+]([O-])c1ccc2nc(-c3ccc4nc(-c5cnc6ccc(Br)cc6c5)c(Nc5ccc(F)cc5)n4c3)[nH]c2c1

Test system: Candida parapsilosis
Experiment: Antimicrobial activity against Candida parapsilosis after 48 hrs by broth microdilution method
Assay type: functional
Conditions: Lodderomyces parapsilosis
Summary of the method: as §2

SMILES | MIC
COc1ccc2ncc(-c3nc4sc5cc(F)ccc5n4c3Nc3ccc(F)cc3)cc2c1 | 13.6 µg/mL (≈ 29.6 µM)
COc1ccc2c(c1)sc1nc(-c3c[nH]c4ccc(Br)cc34)c(Nc3ccc(F)cc3)n12 | 5.63 µg/mL (≈ 11.1 µM)
Cc1ccc2ncc(-c3nc4sc5cc(F)ccc5n4c3Nc3ccc(F)cc3)cc2c1 | 14.4 µg/mL (≈ 32.6 µM)

Further lines, results first:

MIC | SMILES
10.4 µg/mL (≈ 18.7 µM) | Fc1ccc(Nc2c(-c3c[nH]c4ccc(Br)cc34)nc3ccc(-c4nc5ccc(F)cc5[nH]4)cn23)cc1
4.61 µg/mL (≈ 7.93 µM) | Fc1ccc(Nc2c(-c3c[nH]c4ccc(Br)cc34)nc3ccc(-c4ncc(-c5ccc(F)cc5)[nH]4)cn23)cc1
5.34 µg/mL (≈ 8.58 µM) | O=[N+]([O-])c1ccc(-c2nnc(-c3ccc4nc(-c5cnc6ccc(Br)cc6c5)c(Nc5ccc(F)cc5)n4c3)o2)cc1
5.34 µg/mL (≈ 8.98 µM) | O=[N+]([O-])c1ccc2nc(-c3ccc4nc(-c5cnc6ccc(Br)cc6c5)c(Nc5ccc(F)cc5)n4c3)[nH]c2c1

Test system: Klebsiella aerogenes
Experiment: Antimicrobial activity against Enterobacter aerogenes after 24 hrs by broth microdilution method
Assay type: functional
Conditions: not given
Summary of the method: as §1

SMILES | MIC
COc1ccc2ncc(-c3nc4sc5cc(F)ccc5n4c3Nc3ccc(F)cc3)cc2c1 | 13.4 µg/mL (≈ 29.3 µM)
COc1ccc2c(c1)sc1nc(-c3c[nH]c4ccc(Br)cc34)c(Nc3ccc(F)cc3)n12 | 8.13 µg/mL (≈ 16 µM)
Cc1ccc2ncc(-c3nc4sc5cc(F)ccc5n4c3Nc3ccc(F)cc3)cc2c1 | 9.57 µg/mL (≈ 21.6 µM)

Continued, values first:

MIC | SMILES
1.15 µg/mL (≈ 2.07 µM) | Fc1ccc(Nc2c(-c3c[nH]c4ccc(Br)cc34)nc3ccc(-c4nc5ccc(F)cc5[nH]4)cn23)cc1
0.17 µg/mL (≈ 0.292 µM) | Fc1ccc(Nc2c(-c3c[nH]c4ccc(Br)cc34)nc3ccc(-c4ncc(-c5ccc(F)cc5)[nH]4)cn23)cc1
1.27 µg/mL (≈ 2.04 µM) | O=[N+]([O-])c1ccc(-c2nnc(-c3ccc4nc(-c5cnc6ccc(Br)cc6c5)c(Nc5ccc(F)cc5)n4c3)o2)cc1
3.15 µg/mL (≈ 5.3 µM) | O=[N+]([O-])c1ccc2nc(-c3ccc4nc(-c5cnc6ccc(Br)cc6c5)c(Nc5ccc(F)cc5)n4c3)[nH]c2c1

Test system: Nannizzia gypsea
Experiment: Antimicrobial activity against Microsporum gypseum after 48 hrs by broth microdilution method
Assay type: functional
Conditions: not given
Summary of the method: as §2

SMILES | MIC
COc1ccc2ncc(-c3nc4sc5cc(F)ccc5n4c3Nc3ccc(F)cc3)cc2c1 | 17.5 µg/mL (≈ 38.2 µM)
COc1ccc2c(c1)sc1nc(-c3c[nH]c4ccc(Br)cc34)c(Nc3ccc(F)cc3)n12 | 4.14 µg/mL (≈ 8.16 µM)
Cc1ccc2ncc(-c3nc4sc5cc(F)ccc5n4c3Nc3ccc(F)cc3)cc2c1 | 18.4 µg/mL (≈ 41.6 µM)

More lines, now with the values ahead:

MIC | SMILES
9.14 µg/mL (≈ 16.5 µM) | Fc1ccc(Nc2c(-c3c[nH]c4ccc(Br)cc34)nc3ccc(-c4nc5ccc(F)cc5[nH]4)cn23)cc1
8.12 µg/mL (≈ 14 µM) | Fc1ccc(Nc2c(-c3c[nH]c4ccc(Br)cc34)nc3ccc(-c4ncc(-c5ccc(F)cc5)[nH]4)cn23)cc1
8.27 µg/mL (≈ 13.3 µM) | O=[N+]([O-])c1ccc(-c2nnc(-c3ccc4nc(-c5cnc6ccc(Br)cc6c5)c(Nc5ccc(F)cc5)n4c3)o2)cc1
9.41 µg/mL (≈ 15.8 µM) | O=[N+]([O-])c1ccc2nc(-c3ccc4nc(-c5cnc6ccc(Br)cc6c5)c(Nc5ccc(F)cc5)n4c3)[nH]c2c1

Test system: Enterococcus faecalis
Experiment: Antimicrobial activity against Enterococcus faecalis after 24 hrs by broth microdilution method
Assay type: functional
Conditions: not given
Summary of the method: as §1

SMILES | MIC
COc1ccc2ncc(-c3nc4sc5cc(F)ccc5n4c3Nc3ccc(F)cc3)cc2c1 | 11.2 µg/mL (≈ 24.4 µM)
COc1ccc2c(c1)sc1nc(-c3c[nH]c4ccc(Br)cc34)c(Nc3ccc(F)cc3)n12 | 10.6 µg/mL (≈ 20.8 µM)
Cc1ccc2ncc(-c3nc4sc5cc(F)ccc5n4c3Nc3ccc(F)cc3)cc2c1 | 9.45 µg/mL (≈ 21.4 µM)

Next, values leading:

MIC | SMILES
1.36 µg/mL (≈ 2.45 µM) | Fc1ccc(Nc2c(-c3c[nH]c4ccc(Br)cc34)nc3ccc(-c4nc5ccc(F)cc5[nH]4)cn23)cc1
1.96 µg/mL (≈ 3.37 µM) | Fc1ccc(Nc2c(-c3c[nH]c4ccc(Br)cc34)nc3ccc(-c4ncc(-c5ccc(F)cc5)[nH]4)cn23)cc1
2.13 µg/mL (≈ 3.42 µM) | O=[N+]([O-])c1ccc(-c2nnc(-c3ccc4nc(-c5cnc6ccc(Br)cc6c5)c(Nc5ccc(F)cc5)n4c3)o2)cc1
3.36 µg/mL (≈ 5.65 µM) | O=[N+]([O-])c1ccc2nc(-c3ccc4nc(-c5cnc6ccc(Br)cc6c5)c(Nc5ccc(F)cc5)n4c3)[nH]c2c1
